Assay results from publication PMC5914179 (Advanced functional materials, 2016).

Columns and labels:
[1] = target: thrombin (Homo sapiens, UniProt P00734); test: Sensor cleavage during CaCl2-activated clotting of human plasma/serum; assay type: biochemical; conditions: control human plasma + CaCl2, PEG-T1Q sensor
[2] = target: recombinant human MMP9 (Homo sapiens, UniProt P14780); test: In vitro cleavage assay; assay type: biochemical; conditions: inhibitor 5 μM final, ~100 nM MMP9, PEG-M1Q 1 μM by peptide
Summary of the method: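 Quenched fluorogenic PEG-peptide substrate at 1 × 10^-6 M by peptide, incubated with recombinant human MMP9 (≈100 × 10^-9 M working concentration), with or without MMP inhibitor. Fluorescence dequenching monitored over time on a microplate reader.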

Chain of recombinant human MMP9 (P14780 94-707): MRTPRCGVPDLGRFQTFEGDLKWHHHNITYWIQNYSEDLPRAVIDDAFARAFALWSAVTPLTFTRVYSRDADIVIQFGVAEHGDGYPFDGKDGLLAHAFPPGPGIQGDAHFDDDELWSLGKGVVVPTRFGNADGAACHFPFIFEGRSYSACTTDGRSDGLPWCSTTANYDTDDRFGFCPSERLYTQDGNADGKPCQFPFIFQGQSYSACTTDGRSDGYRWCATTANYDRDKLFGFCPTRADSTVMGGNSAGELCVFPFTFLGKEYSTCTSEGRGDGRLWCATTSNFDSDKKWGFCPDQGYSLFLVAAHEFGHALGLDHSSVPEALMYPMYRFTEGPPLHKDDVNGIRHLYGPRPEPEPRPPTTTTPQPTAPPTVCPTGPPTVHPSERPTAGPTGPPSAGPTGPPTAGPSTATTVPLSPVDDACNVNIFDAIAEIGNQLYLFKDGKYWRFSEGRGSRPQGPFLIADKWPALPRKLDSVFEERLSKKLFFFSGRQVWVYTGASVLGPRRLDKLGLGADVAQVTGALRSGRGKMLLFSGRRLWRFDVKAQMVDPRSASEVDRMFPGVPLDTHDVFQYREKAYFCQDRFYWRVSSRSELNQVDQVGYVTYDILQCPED

Structure (SMILES) | effect of thrombin inhibitor on CaCl2-induced fluorescence increase of PEG-T1Q [1] | effect of MMP inhibitor on MMP9 proteolysis of PEG-M1Q [2]
CC1CNc2c(cccc2S(=O)(=O)N[C@@H](CCCNC(=N)N)C(=O)N2CC[C@@H](C)C[C@@H]2C(=O)O)C1 (some centres unmarked) [Argatroban] | eliminated the fluorescence increase | 
CNC(=O)[C@@H](NC(=O)[C@H](CC(C)C)[C@H](O)C(=O)NO)C(C)(C)C [Marimastat] |  | abrogated
